# Assay outcomes from PubChem.
# MC4R antagonist: MC4R antagonists of cAMP signaling, primary screen, cell-based, TR-FRET, antagonist arm of biased-ligand search. AID 540295, 2011. actives 0.48% (n = 360,000). MC4R-expressing cells, MTII-stimulated cAMP, LANCE TR-FRET. inhibition, % at 6.5 µM;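 active = inhibition above its plate's cutoff, the mean of tested wells on that plate plus 3 SD, cut at about 29% in these data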;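 also: 0% = Melanotan II alone and 100% = Melanotan II plus saturating MCL0020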
#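 Material – human MC4R-expressing U2OS cells · Repeats – no replicates · Detection – TR-FRET with Eu-cAMP and labeled anti-cAMP, 671 nm · Times – compound 30 min, challenge 1 h, detection 1 h · Compound – single nominal compound dose of 6.5 µM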
# TMEM16A inh: TMEM16A chloride channel inhibitors, primary screen, cell-based, HTS; Anoctamin-1 (Mus musculus), Q8BHY3; HEK293 TMEM16A/YFP iodide influx fluorescence, ionomycin; normalized B-score (activity score, 25-100; higher = stronger inhibition) at 10 µM; actives 1.2% (n = 310,000); AID 588511, 2011;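 active = ratio plate-corrected score three or more library SD toward inhibition, starting fluorescence score within five deviations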;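 also: score derived from kinetic fluorescence span divided by baseline fluorescence per well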
# Beta cell apopt: inhibitors of cytokine-induced beta cell apoptosis, primary screen, luminescence; INS-1E cytokine-induced death, ATP luminescence, 48 h; percent of positive-control rescue, neutral wells zero; protection from apoptosis, % (no concentration beside the values); actives 0.8% (n = 300,000); AID 435005, 2010;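 active = Every replicate reaches about 75%, or at least half do and their mean reaches it too, limit read from the data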;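 also: 0% = cytokine-treated negative control wells and 100% = positive control rescue; higher means more ATP so stronger rescue from cytokine killing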
# TMEM16A act: TMEM16A chloride channel activators or potentiators, primary screen, cell-based, HTS; HEK293 TMEM16A/YFP-H148Q/I152L, iodide quench fluorescence; active compounds read low; B-score at 10 µM; actives 0.3% (n = 340,000);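 active = fluorescence-ratio B-score plate-corrected deviation score at least 3 library SD below zero, with starting fluorescence score within 5 deviations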;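 also: channel opened by trigger with iodide after compound preincubation; score built on the fluorescence ratio of max minus min over baseline; more negative score means more quench and so TMEM16A activation or potentiation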
# CSC inhib: cancer stem cell viability inhibitors, primary screen, luminescence; cancer stem cell-like cells viability; inhibition, % at 7.5 µM; actives 1.1% (n = 300,000); AID 2717, 2010; in the data active = inhibition above about 75%; tested in HMLE shEcad cells
# MC4R ag barr: MC4R agonists recruiting beta-arrestin, primary screen, cell-based, luminescence, agonist arm of biased-ligand search; actives 0.98% (n = 360,000); activation, % at 8.9 µM; U2OS MC4R beta-arrestin complementation; percent of melanotan II response, DMSO zero;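 active = activation above a per-plate cutoff, the mean activation of sample wells on that plate plus 3 SD, cut at about 8% in these data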
# MC4R barr conf: MC4R beta-arrestin agonists, retest, confirmation, cell-based, luminescence, U2OS; U2OS MC4R beta-arrestin recruitment; scaled DMSO 0%, Melanotan II 100%; actives 31% (n = 2,400); shares compounds with MC4R ag barr; AID 602192, 2012; activation, % at 8.9 µM;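 active = mean activation across replicates above the hit cutoff set in the earlier primary screen, cut at about 8% in these data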
# MOR-DOR barr ag: agonists of MOR-DOR heterodimerization, counter-screen for MC4R biased agonist project, cell-based, luminescence | actives 5.8% (n = 2,400) | AID 602194, 2012 | U2OS PathHunter beta-arrestin, beta-gal luminescence; percent of deltorphin B response, DMSO zero | activation, % at 9.2 µM | shares compounds with MC4R ag barr;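 active = mean activation across replicates exceeds the hit threshold derived in the earlier primary screen, cut at about 18% in these data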;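 also: 100% = deltorphin B at 0.9 µM final and 0% = DMSO alone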
# Target sequence (P35372 whole entry, looked up): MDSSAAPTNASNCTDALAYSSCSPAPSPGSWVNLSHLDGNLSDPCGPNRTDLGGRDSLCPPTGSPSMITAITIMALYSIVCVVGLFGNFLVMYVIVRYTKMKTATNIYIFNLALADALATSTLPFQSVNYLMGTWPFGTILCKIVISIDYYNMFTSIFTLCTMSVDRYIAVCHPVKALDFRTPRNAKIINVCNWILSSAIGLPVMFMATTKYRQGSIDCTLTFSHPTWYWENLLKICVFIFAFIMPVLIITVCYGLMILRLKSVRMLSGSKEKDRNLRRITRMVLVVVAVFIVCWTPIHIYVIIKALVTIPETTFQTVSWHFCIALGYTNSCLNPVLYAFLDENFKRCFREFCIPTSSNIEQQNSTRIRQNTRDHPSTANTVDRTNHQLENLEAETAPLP
# Target sequence (P41143 whole entry, looked up): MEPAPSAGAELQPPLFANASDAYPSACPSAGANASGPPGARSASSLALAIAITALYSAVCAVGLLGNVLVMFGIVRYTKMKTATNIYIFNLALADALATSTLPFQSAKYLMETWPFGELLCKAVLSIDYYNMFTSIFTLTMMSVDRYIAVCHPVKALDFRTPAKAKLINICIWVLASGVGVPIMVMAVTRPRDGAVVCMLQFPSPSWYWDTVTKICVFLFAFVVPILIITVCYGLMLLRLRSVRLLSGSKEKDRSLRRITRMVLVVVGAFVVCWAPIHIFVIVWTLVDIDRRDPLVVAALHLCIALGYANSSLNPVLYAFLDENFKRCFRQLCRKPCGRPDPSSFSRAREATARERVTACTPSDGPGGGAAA
# * hit, by the source's call; i = inactive; · = no result shown. Compounds with a hit are over-represented: about 3.8% of the library has one in this group of screens.
SMILES,MC4R antagonist,TMEM16A inh,Beta cell apopt,TMEM16A act,CSC inhib,MC4R ag barr,MC4R barr conf,MOR-DOR barr ag
NC(=O)c1c(NC(=O)C2COc3ccccc3O2)sc2c1CCN(Cc1ccccc1)C2 (centres undefined),21,i,9,i,39,14*,1,5
CCCCCCCCCCS(=O)(=O)N/N=C/c1ccc([N+](=O)[O-])cc1,10,100*,5,i,86*,13*,7,2
O=C(N/N=C/c1ccc2c(c1)OCO2)C(=O)Nc1cccc(Cl)c1,1,i,-2,i,·,1,·,·
COc1cc(NS(=O)(=O)c2ccc(NC(=S)NC(=O)c3sc4ccccc4c3Cl)cc2)ncn1,-1,i,-1,i,9,15*,19*,1
COc1cc(CC(=O)NCCc2ccc(OCc3ccccc3)cc2)c([N+](=O)[O-])cc1OC,2,i,3,i,-1,12*,2,5
COc1ccc(OCC(=O)Nc2ccc3c(c2)nc(CCN2CCN(c4ccccn4)CC2)n3C)cc1,3,·,·,·,·,0,·,·
O=C(CCl)N=c1sccn1Cc1cccc2ccccc12,14,·,·,i,·,7,·,·
Cc1ccccc1Cn1cccc1/C=C1/C(=N)N2C=CSC2=NC1=O,1,i,-3,i,15,14*,2,2
Cc1ccc(C(=O)OC(C)C(=O)NC2CCCCC2)cc1S(=O)(=O)N1CCCCC1 (centres undefined),4,·,·,i,·,0,·,·
Cc1ccc(CN2CC(C(=O)Nc3nnc(SCc4c(Cl)cccc4Cl)s3)CC2=O)cc1 (centres undefined),2,i,-9,i,-2,29*,8,4
CCN(C(=O)c1cc2c(=O)[nH]c3ccc(C)cc3c2s1)c1ccc(F)cc1,9,i,7,i,·,12*,2,6
O=C(CSc1nc2ccccc2s1)CSc1nc2ccccc2s1,0,i,·,i,-1,15*,8,2
CCCN(CC(=O)Nc1ccccc1OC)C(=O)CC1CCCC1,3,·,-4,i,-24,-1,·,·
CC1=NN(c2nc(N)nc(/C(C#N)=C/c3ccc([N+](=O)[O-])o3)n2)C(C)(C)C1,-42,·,·,i,·,37*,163*,172*
S=C(Nc1ccc(Cl)c(Cl)c1)N1CCN(c2ccccn2)CC1,27,i,·,i,·,15*,2,7
CCSC1=C(C#N)C(c2ccc3c(c2)OCO3)C2=C(CCCC2=O)N1 (centres undefined),2,i,-13,i,11,-2,·,·
O=C1OC(c2ccc3ccccc3c2O)(c2ccc3ccccc3c2O)c2ccccc21,-3,·,·,i,·,0,·,·
Cc1ccc(Oc2cc([N+](=O)[O-])cc3c2C(=O)Nc2ccccc2O3)cc1,7,i,22,i,0,14*,2,8
CCN(CC)C(=O)Cn1cc([N+](=O)[O-])cc1[N+](=O)[O-],-2,·,·,i,·,-1,·,·
Cc1nn(-c2ccccc2)c(N2CCCC2)c1/C=N/NC(=S)Nc1ccccc1F,1,i,·,i,52,14*,3,2
COc1ccc(Cl)cc1NC(=O)CSc1sc2c(O)cc(=O)[nH]c2c1C#N,6,i,-9,i,-7,-3,·,·
CCCn1cnc2scc(-c3ccc(C)c(C)c3)c2c1=O,4,i,-9,i,-9,-1,·,·
C#CCn1c(=NC(=O)c2cc(-c3cccs3)nc3ccccc23)sc2cc(S(N)(=O)=O)ccc21,5,i,1,i,0,20*,10*,5
Cc1nn(-c2ccccc2)c2sc(C(=O)NNC(=O)COc3cccc4ccccc34)cc12,4,i,2,i,55,25*,6,4
CCc1nc(NCC2CC2)c2nnn(Cc3ccccc3)c2n1,-1,·,·,·,·,12*,4,10
SMILES,MC4R antagonist,TMEM16A inh,Beta cell apopt,TMEM16A act,CSC inhib,MC4R ag barr,MC4R barr conf,MOR-DOR barr ag
O=C1/C(=C/c2cccc([N+](=O)[O-])c2)CSc2ccc(Cl)cc21,5,i,0,i,-9,11*,-1,2
COc1ccc(NC(=O)CN(C)C(=O)/C=C/c2ccc(S(=O)(=O)N3CCCCCC3)cc2)cc1,0,i,75*,i,14,30*,11*,2
Cc1nc(-c2cccnc2)sc1C(=O)N/N=C/c1ccccc1Cl,-7,i,10,i,4,11*,-1,4
O=C1COc2ccc(C(=O)COC(=O)c3nc(Cl)ccc3Cl)cc2N1,5,·,·,i,·,0,·,·
CCN1CCN(c2ccc(S(=O)(=O)N3CCCCC3)cc2NC(=O)c2cccc(OC(F)F)c2)CC1,14,i,2,i,3,1,·,·
CS(=O)(=O)N(Cc1ccc(Cl)cc1)c1ccc(C(=O)NCCC2=CCCCC2)cc1,7,i,2,i,-1,13*,0,9
O=C1C(c2ccccc2)C2C=CC(C2)N1O (centres undefined),-1,·,·,i,·,-1,·,·
C=CCN1C(=O)C(CC(=O)Nc2ccc(OCCC)cc2)N(CCCN2CCN(Cc3ccccc3)CC2)C1=S (centres undefined),8,i,9,i,25,22*,9.4*,22*
CC(C)(C)c1ccc(C(=O)C2CCCN(C(=O)CCn3cncn3)C2)cc1 (centres undefined),-1,i,1,i,2,-1,·,·
CCCOc1ccc(/C=N/Nc2ccc(C(=O)O)cc2)c(OCCC)c1,10,·,·,i,·,-2,·,·
CCC(=O)N1CCN(c2nc3ccccc3s2)CC1,5,i,·,i,-14,-2,·,·
COC(=O)c1nn(-c2ccccc2)c(=O)cc1O,0,i,2,i,2,-1,·,·
CC(OC(=O)Cc1cccc(C(F)(F)F)c1)C(=O)Nc1ccc(Cl)cn1 (centres undefined),-2,i,0,i,-9,1,·,·
